From PubChem BioAssay AID588833 (Broad Institute, 2011)

Molecular target: Scavenger receptor class B member 1 (Mus musculus) (UniProt Q61009)
Test: mSR-BI lipid transfer blockers in CHO cells – ldlA[mSR-BI] CHO cells, fluorescence, dry powder, set 7, dose response (AID 588833)
Conditions: DiI-HDL uptake fluorescence, 3 h
Outline: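 Test system: ldlA[mSR-BI] CHO cells; Reagent: DiI-labeled HDL at 10 µg/mL; Compound dosing: pin-transferred compounds; Times: 3 h uptake with compounds, 37 °C; Technique: bottom fluorescence, 550/595 nm.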

Chain of Scavenger receptor class B member 1 (Mus musculus) (Q61009 whole entry, looked up): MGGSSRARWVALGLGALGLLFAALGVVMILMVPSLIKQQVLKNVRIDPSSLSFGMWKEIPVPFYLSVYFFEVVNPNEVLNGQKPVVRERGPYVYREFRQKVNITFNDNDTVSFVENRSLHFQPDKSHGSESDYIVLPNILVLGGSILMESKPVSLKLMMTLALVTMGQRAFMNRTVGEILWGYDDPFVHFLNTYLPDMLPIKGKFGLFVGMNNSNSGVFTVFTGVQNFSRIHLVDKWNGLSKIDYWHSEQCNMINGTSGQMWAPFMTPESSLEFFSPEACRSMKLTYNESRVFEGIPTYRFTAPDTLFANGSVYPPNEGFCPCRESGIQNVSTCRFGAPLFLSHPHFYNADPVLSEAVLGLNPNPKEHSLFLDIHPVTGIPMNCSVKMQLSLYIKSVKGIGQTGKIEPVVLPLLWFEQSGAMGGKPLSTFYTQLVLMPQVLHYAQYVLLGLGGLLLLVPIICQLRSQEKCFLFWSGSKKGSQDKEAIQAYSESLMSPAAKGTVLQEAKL

AC50 [nM] | SMILES
15.4 | C[C@H](C(=O)NC1CCCC1)N(C(=O)Cn1nnc(-c2ccc3c(c2)OCO3)n1)C1CCCCC1
0.536 | CCCCCCC1CCC/C1=N\NC(N)=S (stereo not drawn)
6.18 | COCC(=O)N1CCc2cc(-c3csc(NC(=O)c4cc(OC)cc(OC)c4)n3)ccc21
